Assay results from ChEMBL document CHEMBL1148498, “Diphenylmethane skeleton as a multi-template for nuclear receptor ligands: preparation of FXR and PPAR ligands” (Bioorg Med Chem Lett, 2006).
The source made the active and inactive calls. The calls are words filed in the database; no cut-off is given here.

How the values were obtained:
[1] = molecular target: T1, Bile acid receptor (Homo sapiens) (UniProt Q96RI1); test: Activity at human recombinant FXR by transactivation of TK-MH100x4-LUC reporter gene in HEK293 cells at 10 uM; assay type: cell-based
T1 sequence (whole entry): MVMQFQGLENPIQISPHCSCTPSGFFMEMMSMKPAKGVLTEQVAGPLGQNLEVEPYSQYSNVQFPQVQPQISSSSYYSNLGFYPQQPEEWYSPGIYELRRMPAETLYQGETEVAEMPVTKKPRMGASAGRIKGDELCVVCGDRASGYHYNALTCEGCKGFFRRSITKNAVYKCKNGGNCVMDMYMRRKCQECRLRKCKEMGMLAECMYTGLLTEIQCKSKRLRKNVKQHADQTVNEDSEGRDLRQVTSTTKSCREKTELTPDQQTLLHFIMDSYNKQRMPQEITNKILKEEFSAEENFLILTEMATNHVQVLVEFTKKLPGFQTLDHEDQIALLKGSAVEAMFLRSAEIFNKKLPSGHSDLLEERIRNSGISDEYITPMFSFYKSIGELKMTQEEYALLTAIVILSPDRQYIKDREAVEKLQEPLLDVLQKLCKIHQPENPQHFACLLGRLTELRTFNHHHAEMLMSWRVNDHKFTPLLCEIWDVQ

[2] = molecular target: T2, Retinoic acid receptor alpha (Homo sapiens) (UniProt P10276); test: Activity at human recombinant RARalpha by transactivation of TK-MH100x4-LUC reporter gene in HEK293 cells at 10 uM; assay type: cell-based
T2 sequence (whole entry): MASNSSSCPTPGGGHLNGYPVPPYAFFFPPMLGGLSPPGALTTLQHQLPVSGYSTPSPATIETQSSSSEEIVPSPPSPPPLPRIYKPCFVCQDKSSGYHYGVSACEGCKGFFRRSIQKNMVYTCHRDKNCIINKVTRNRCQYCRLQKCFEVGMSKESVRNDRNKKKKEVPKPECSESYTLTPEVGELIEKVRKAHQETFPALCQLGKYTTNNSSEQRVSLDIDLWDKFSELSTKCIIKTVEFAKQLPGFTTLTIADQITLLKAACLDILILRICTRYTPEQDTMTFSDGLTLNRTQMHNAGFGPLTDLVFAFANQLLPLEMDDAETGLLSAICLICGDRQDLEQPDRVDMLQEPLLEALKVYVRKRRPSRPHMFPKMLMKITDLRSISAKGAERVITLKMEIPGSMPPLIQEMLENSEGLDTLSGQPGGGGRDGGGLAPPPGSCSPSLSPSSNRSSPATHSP

[3] = molecular target: T3, Retinoic acid receptor RXR-alpha (Homo sapiens) (UniProt P19793); test: Activity at human recombinant RXRalpha by transactivation of TK-MH100x4-LUC reporter gene in HEK293 cells at 10 uM; assay type: cell-based
T3 sequence (whole entry): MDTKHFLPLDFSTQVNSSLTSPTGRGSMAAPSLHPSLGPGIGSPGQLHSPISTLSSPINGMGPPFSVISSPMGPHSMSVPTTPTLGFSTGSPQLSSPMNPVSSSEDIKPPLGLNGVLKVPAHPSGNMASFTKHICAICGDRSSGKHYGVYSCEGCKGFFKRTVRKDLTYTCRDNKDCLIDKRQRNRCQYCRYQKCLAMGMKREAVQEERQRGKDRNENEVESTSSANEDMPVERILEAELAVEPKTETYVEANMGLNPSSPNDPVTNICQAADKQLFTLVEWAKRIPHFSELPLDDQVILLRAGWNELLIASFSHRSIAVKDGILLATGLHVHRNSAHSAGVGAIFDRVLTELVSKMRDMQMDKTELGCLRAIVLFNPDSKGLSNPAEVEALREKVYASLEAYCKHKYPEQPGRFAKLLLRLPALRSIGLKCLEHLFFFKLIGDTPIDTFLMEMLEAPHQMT

[4] = molecular target: T4, Oxysterols receptor LXR-alpha (Homo sapiens) (UniProt Q13133); test: Activity at human recombinant LXRalpha by transactivation of TK-MH100x4-LUC reporter gene in HEK293 cells at 10 uM; assay type: cell-based
T4 sequence (whole entry): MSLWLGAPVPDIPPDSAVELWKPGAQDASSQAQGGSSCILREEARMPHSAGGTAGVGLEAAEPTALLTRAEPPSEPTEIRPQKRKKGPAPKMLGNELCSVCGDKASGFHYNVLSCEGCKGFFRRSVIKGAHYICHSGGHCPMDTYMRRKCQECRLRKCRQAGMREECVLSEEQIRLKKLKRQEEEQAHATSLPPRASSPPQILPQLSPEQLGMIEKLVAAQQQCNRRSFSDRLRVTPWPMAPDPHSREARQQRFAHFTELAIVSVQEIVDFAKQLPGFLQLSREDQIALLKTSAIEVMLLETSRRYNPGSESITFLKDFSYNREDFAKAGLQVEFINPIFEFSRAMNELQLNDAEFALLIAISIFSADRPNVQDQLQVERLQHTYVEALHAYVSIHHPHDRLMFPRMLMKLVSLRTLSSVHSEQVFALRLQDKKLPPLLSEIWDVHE

[5] = molecular target: T5, Peroxisome proliferator-activated receptor alpha (Homo sapiens) (UniProt Q07869); test: Activity at human recombinant PPARalpha by transactivation of TK-MH100x4-LUC reporter gene in HEK293 cells at 10 uM; assay type: cell-based
T5 sequence (whole entry): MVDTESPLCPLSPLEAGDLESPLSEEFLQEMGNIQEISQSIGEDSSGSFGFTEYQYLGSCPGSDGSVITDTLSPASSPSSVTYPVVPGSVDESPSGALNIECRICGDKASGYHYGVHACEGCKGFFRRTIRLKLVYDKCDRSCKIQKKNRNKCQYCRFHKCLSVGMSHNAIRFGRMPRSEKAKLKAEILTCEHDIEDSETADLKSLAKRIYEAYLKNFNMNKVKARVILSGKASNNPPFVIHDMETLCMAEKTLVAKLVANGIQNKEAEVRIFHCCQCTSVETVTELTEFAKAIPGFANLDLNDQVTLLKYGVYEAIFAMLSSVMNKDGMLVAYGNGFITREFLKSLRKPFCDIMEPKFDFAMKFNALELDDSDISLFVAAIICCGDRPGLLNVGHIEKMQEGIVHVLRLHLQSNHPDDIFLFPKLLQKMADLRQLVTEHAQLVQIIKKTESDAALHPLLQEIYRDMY

[6] = molecular target: T6, Peroxisome proliferator-activated receptor gamma (Homo sapiens) (UniProt P37231); test: Activity at human recombinant PPARgamma by transactivation of TK-MH100x4-LUC reporter gene in HEK293 cells at 10 uM; assay type: cell-based
T6 sequence (whole entry): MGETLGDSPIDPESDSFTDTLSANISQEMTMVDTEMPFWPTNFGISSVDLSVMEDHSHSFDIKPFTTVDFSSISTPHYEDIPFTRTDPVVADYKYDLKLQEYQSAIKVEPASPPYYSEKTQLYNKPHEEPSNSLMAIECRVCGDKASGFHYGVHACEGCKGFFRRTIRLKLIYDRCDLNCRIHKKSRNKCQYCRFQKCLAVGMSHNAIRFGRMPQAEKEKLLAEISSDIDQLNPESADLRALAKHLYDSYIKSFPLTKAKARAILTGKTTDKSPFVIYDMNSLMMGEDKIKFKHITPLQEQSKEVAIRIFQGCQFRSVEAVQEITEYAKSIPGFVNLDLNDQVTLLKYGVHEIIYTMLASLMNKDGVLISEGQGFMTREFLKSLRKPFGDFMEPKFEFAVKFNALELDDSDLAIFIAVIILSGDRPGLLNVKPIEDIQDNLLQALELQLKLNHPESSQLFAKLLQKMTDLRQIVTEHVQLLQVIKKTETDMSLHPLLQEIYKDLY

[7] = molecular target: T7, Peroxisome proliferator-activated receptor delta (Homo sapiens) (UniProt Q03181); test: Activity at human recombinant PPARdelta by transactivation of TK-MH100x4-LUC reporter gene in HEK293 cells at 10 uM; assay type: cell-based
T7 sequence (whole entry): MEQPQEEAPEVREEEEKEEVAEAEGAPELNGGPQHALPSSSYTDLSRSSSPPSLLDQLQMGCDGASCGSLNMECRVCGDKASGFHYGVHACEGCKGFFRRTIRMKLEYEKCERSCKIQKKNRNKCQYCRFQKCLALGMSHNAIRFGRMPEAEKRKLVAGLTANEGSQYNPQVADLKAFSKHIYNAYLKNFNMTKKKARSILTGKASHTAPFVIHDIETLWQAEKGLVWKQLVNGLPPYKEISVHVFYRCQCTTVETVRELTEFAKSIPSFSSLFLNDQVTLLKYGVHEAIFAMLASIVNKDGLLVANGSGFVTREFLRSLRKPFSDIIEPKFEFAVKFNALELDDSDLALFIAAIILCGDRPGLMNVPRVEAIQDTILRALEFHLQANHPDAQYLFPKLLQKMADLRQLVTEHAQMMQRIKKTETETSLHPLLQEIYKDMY

[8] = molecular target: T8, Peroxisome proliferator-activated receptor alpha (Homo sapiens, UniProt Q07869); test: Agonist activity at human recombinant PPARalpha by transactivation of TK-MH100x4-LUC reporter gene in HEK293 cells; assay type: functional, cell-based
T8 sequence (Q07869 whole entry): T5 sequence (whole entry)
In short: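 GAL4 fusion of the human PPARα receptor (CMX-GAL4N-hPPARα) with the TK-MH100x4-LUC reporter, plus CMX β-galactosidase for normalization. HEK293 cells were grown in DMEM with 5% FBS at 37 °C and 5% CO2 and transfected by calcium phosphate coprecipitation. Compounds were added 8 h after transfection. Luciferase was read by luminometer, normalized to β-galactosidase, and averaged over three repeat experiments.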

[9] = molecular target: T9, Vitamin D3 receptor (Homo sapiens) (UniProt P11473); test: Activity at human recombinant VDR by transactivation of TK-MH100x4-LUC reporter gene in HEK293 cells at 10 uM; assay type: cell-based
T9 sequence (whole entry): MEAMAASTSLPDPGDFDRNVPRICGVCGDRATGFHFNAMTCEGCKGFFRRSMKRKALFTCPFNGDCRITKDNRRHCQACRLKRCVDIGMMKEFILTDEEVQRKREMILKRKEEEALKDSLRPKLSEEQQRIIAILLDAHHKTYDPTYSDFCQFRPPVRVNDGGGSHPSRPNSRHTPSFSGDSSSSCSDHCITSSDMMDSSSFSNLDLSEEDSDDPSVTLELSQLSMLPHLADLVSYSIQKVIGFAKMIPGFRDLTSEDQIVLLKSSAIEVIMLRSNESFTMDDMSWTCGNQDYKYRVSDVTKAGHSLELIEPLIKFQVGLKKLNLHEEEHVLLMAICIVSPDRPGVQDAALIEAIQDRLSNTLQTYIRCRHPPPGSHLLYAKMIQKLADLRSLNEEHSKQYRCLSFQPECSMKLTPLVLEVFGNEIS

[10] = molecular target: T1, Bile acid receptor (Homo sapiens); test: (§1) Agonist activity at human recombinant FXR by transactivation of TK-MH100x4-LUC reporter gene in HEK293 cells; assay type: functional, cell-based
[11] = molecular target: T10, Bile acid receptor (Homo sapiens, UniProt Q96RI1); test: as §1; assay type: functional, cell-based
T10 sequence (Q96RI1 whole entry): T1 sequence (whole entry)

| Activity [1] | Activity [2] | Activity [3] | Activity [4] | Activity [5] | Activity [6] | Activity [7] | EC50 [8] [µM] | Activity [9] | Activity [10] | EC50 [11] [µM] | SMILES |
| --- | --- | --- | --- | --- | --- | --- | --- | --- | --- | --- | --- |
| inactive | inactive | inactive | inactive | Active | inactive | inactive | 3.5 | inactive | – | – | CCC(Oc1ccc(C2(c3ccc(OC(CC)C(=O)O)c(C)c3)CCCCC2)cc1C)C(=O)O (stereo not given) |
| – | – | – | – | – | – | – | – | – | Active | – | CCC(CC)(c1ccc(NCC(O)CO)c(C)c1)c1ccc(OCc2c(-c3c(Cl)cccc3Cl)noc2C(C)C)c(C)c1 (stereo not given) |
| – | – | – | – | – | – | – | 9.2 | – | – | – | CC(C)(Oc1ccc(C(=O)c2ccc(Cl)cc2)cc1)C(=O)O [FENOFIBRIC ACID] |
| Active | inactive | inactive | inactive | inactive | inactive | inactive | – | inactive | – | 3.4 | CCC(CC)(c1ccc(OCC(=O)O)c(C)c1)c1ccc(OCc2c(-c3c(Cl)cccc3Cl)noc2C(C)C)c(C)c1 |
